The target in test [1] is D(2) dopamine receptor (Homo sapiens) (UniProt P14416). Nature of the test: Negative allosteric modulation of recombinant human D2L receptor expressed in Flp-In CHO cells assessed as inhibition of dopamine-induced reduction in forskolin stimulated cAMP accumulation by measuring co-operativity factor up to 100 uM preincubated for 30 mins followed by forskolin stimulation and measured after 30 mins by BRET assay. Format: functional, cell-based. In general terms: cAMP levels reflect the balance of adenylyl cyclase and phosphodiesterase activity.

Test [2] shares this target. The experiment in a line: Displacement of [3H]Raclopride from recombinant human D2L receptor expressed in Flp-In CHO cell membranes after 2 to 3 hrs by microbeta counting method. An outline of the steps: (§1)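 hD2LR FlpIn CHO membrane homogenate (15 µg protein) was co-incubated with 0.5 nM [3H]raclopride and test compound at 10^-3 to 10^-7 M (half-log dilutions from DMSO stock, in duplicate). Incubation was 2-3 h at 25 °C in HEPES buffer, pH 7.4. Nonspecific binding was defined with 10 µM haloperidol. Filtration was followed by scintillation counting. KB and cooperativity α were obtained from an allosteric ternary complex model.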

Test [3] has the same target. Nature of the test: Negative allosteric modulation of recombinant human D2L receptor expressed in Flp-In CHO cells assessed as inhibition of dopamine-induced reduction in forskolin stimulated cAMP accumulation by measuring modulation of dopamine efficacy preincubated for 30 mins followed by forskolin stimulation and measured after 30 mins by BRET assay. Format: functional, cell-based.

For test [4] the target is unchanged. The experiment in a line: Negative allosteric modulation of recombinant human D2L receptor expressed in Flp-In CHO cells assessed as inhibition of dopamine-induced reduction in forskolin stimulated cAMP accumulation by measuring co-operativity factor preincubated for 30 mins followed by forskolin stimulation and measured after 30 mins by BRET assay. Format: functional, cell-based.

The target is the same in test [5]. The experiment in a line: Negative allosteric modulation of recombinant human D2L receptor expressed in Flp-In CHO cells assessed as inhibition of dopamine-induced reduction in forskolin stimulated cAMP accumulation preincubated for 30 mins followed by forskolin stimulation and measured after 30 mins by BRET assay. Type of test: functional, cell-based.
The target is the same in test [6]. The experiment in a line: Displacement of [3H]Raclopride from recombinant human D2L receptor expressed in Flp-In CHO cell membranes assessed as co-operativity factor after 2 to 3 hrs by microbeta counting method. An outline of the steps: as §1
(In general: Loss of bound radioactivity is the signal in a displacement assay; it reports binding, not function.)

Another test is filed under the species Homo sapiens. Nature of the test: Selectivity ratio of Kb for recombinant D3 receptor (unknown origin) expressed in Flp-In CHO cell membranes to Kb for recombinant human D2L receptor expressed in Flp-In CHO cell membranes. Type of test: cell-based.
Test [7] deals with D(3) dopamine receptor (Homo sapiens) (UniProt P35462). The experiment in a line: Displacement of [3H]Raclopride from recombinant D3 receptor (unknown origin) expressed in Flp-In CHO cell membranes after 2 to 3 hrs by microbeta counting method. An outline of the steps:
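In FlpIn CHO membranes expressing hD3R, compound was tested for displacement of [3H]raclopride in equilibrium binding. Competition curves were fitted with an allosteric ternary complex model to give KB and the net cooperativity factor with [3H]raclopride. Data are at least three independent experiments in duplicate.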

The pKb is the negative decadic logarithm of the Kb, by convention in mol/L.

Active and inactive are the calls of the source. The rule behind the calls is not given here.

Sequence of D(2) dopamine receptor (Homo sapiens) (P14416 whole entry): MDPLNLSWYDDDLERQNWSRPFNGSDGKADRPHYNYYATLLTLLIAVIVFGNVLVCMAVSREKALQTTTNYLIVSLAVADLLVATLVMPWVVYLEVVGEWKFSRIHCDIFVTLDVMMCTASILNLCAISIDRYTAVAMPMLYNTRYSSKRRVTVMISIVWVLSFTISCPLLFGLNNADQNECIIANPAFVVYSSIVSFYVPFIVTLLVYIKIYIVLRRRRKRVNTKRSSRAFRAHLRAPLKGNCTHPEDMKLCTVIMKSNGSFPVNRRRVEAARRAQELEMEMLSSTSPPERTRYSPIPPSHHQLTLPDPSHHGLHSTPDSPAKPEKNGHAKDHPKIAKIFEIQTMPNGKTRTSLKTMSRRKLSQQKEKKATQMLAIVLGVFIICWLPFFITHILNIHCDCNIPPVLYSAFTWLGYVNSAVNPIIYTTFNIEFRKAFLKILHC
Sequence of D(3) dopamine receptor (Homo sapiens) (P35462 whole entry): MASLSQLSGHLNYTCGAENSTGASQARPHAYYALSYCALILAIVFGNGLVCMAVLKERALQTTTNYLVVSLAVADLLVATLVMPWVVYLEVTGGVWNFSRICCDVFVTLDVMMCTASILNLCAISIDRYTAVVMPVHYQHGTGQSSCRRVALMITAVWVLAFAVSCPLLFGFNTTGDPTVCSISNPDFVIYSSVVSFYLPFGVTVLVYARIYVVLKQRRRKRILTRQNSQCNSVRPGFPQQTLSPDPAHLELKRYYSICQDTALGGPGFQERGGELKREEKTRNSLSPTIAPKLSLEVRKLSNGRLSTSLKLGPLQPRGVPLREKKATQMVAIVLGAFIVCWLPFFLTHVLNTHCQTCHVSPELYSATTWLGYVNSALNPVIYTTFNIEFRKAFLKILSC

Regarding `FC(F)(F)c1cccc(Oc2nc(CN3CCOCC3)nc3sc4c(c23)CCCC4)c1`, the inhibition result in test [1] was “inactive”. Also, in test [2], the Kb was found to be 22 µM and the pKb amounted to 4.66.
For the molecule `COc1cccc(Nc2nc(CN3CCOCC3)nc3sc4c(c23)CCCC4)c1`, the Activity in test [3] came out at 0.29; in test [4], 0.19. In addition, the figures for the log(activity) in test [3] and in test [4] were -0.53 and -0.73, respectively. Besides, the Kb was 8.02 µM in test [5] and 48 µM in test [2]. The pKb was found to be 5.1 in test [5] and 4.32 in test [2].
Take `FC(F)(F)c1cccc(Nc2nc(CCN3CCOCC3)nc3sc4c(c23)CCCC4)c1`: the log(activity) in test [3] worked out at 0. Moreover, in test [4], the Activity is 0.23 and the log(activity) was -0.63. Besides, in test [5], the Kb was determined as 0.981 µM and the pKb came to 6.01. In test [2], the Kb stood at 70 µM and the pKb worked out at 4.16.
As to `CN(C)c1nc(CN2CCOCC2)nc2sc(Cc3ccccc3)cc12`, in test [3], the Activity amounted to 0.15 and the log(activity) is -0.84. For the same molecule, in test [4], the Activity was 0.68 and the log(activity) is -0.17. Also, in test [5], the Kb came out at 4.9 µM and the pKb turned out to be 5.31. Also, in test [2], the Kb came to 30 µM and the negative-log Kb (pKb) is 4.51.
`FC(F)(F)c1cccc(Nc2nc(CN3CCOCC3)nc3sc4c(c23)CCC4)c1`: the log(activity) in test [3] was 0. For the same molecule, in test [4], the Activity is 0.13 and the log(activity) is -0.9. Also, in test [5], the Kb was 11.4 µM and the pKb came to 4.95. Besides, in test [2], the Kb was 59 µM and the pKb amounted to 4.23.
For `FC(F)(F)c1cccc(Nc2ncnc3sccc23)c1`, the log(activity) in test [3] stood at 0. For the same molecule, in test [4], the Activity was found to be 0.37 and the log(activity) is -0.43. In test [5], the Kb worked out at 0.8 µM and the pKb came out at 6.13. Also, in test [2], the Kb turned out to be 63 µM and the pKb was found to be 4.2.
In the case of `FC(F)(F)c1cccc(Nc2nc(CN3CCOCC3)nc3sc4c(c23)CCCCCC4)c1`, the inhibition entry in test [1] was “inactive”. In addition, the pKb in test [2] came to 3.98.
Regarding `FC(F)(F)c1cccc(Nc2nc(CN3CCOCC3)nc3scc(-c4ccccc4)c23)c1`, in test [6], the Activity was 0.13 and the log(activity) was -0.88. In addition, in test [1], the inhibition entry was “inactive”. In test [2], the Kb was 48.6 µM and the pKb amounted to 4.31.
As to `CCN(CC)c1ncnc2sc3c(c12)CCCC3`, the results for the log(activity) in test [3] and in test [4] were -3 and 0, respectively. The Kb was 1.92 µM in test [5] and 17 µM in test [2]. For the same molecule, the pKb is 5.72 in test [5] and 4.76 in test [2].
For the molecule `CNc1nc(CN2CCOCC2)nc2sc3c(c12)CCCC3`, the inhibition entry in test [1] is “inactive”. Besides, in test [2], the Kb was 53 µM and the pKb was 4.28.
With `CCN(CC)c1nc(CCCCN2CCOCC2)nc2sccc12`, the Selectivity ratio in the test filed under Homo sapiens is 3.5. Also, the Kb in test [7] came to 0.9 µM; in test [5], 1.3 µM; in test [2], 3 µM. In addition, the pKb was determined as 6.06 in test [7], 5.89 in test [5] and 5.51 in test [2]. Also, the figures for the Activity in test [3] and in test [4] were 0.15 and 0.05, respectively. In addition, the log(activity) in test [3] was -0.82; in test [4] it was -1.34.
Turning to `Oc1cccc(Nc2nc(CN3CCOCC3)nc3sc4c(c23)CCCC4)c1`, the figures for the log(activity) in test [3] and in test [4] were -3 and -1.22, respectively. Further, in test [4], the Activity was found to be 0.06. Further, the Kb in test [5] came out at 2.81 µM; in test [2], 35 µM. For the same molecule, the pKb in test [5] was 5.55; in test [2] it was 4.45.
As to `CCN(CC)c1ncnc2sccc12`, the results for the Activity in test [6] and in test [3] were 0.1 and 0.13, respectively. For the same molecule, the log(activity) in test [6] was -1.01; in test [3], -0.89; in test [4] it was 0. Besides, the Kb in test [5] was determined as 4.6 µM; in test [2], 23 µM. The pKb came to 5.31 in test [5] and 4.65 in test [2].
For `CCN(CC)c1nc(CCCCN2CCOCC2)nc2sc3c(c12)CCCC3`, the Selectivity ratio in the test listed under Homo sapiens was 1.6. Further, the Kb in test [7] was determined as 10 µM; in test [5], 1.77 µM; in test [2] it was 16 µM. For the same molecule, the pKb came to 4.99 in test [7], 5.8 in test [5] and 4.79 in test [2]. For the same molecule, in test [3], the log(activity) came to 1.07.
Consider `FC(F)(F)c1cccc(Nc2nc(CN3CCOCC3)nc3sc(Cc4ccccc4)cc23)c1`, for which, in test [1], the inhibition entry is “inactive”. Besides, in test [2], the Kb came out at 50 µM and the pKb is 4.3.
For the molecule `FC(F)(F)c1cccc(Nc2nc(CN3CCOCC3)nc3sc(C4CCCCC4)cc23)c1`, the log(activity) in test [3] was determined as 0. For the same molecule, in test [4], the Activity worked out at 0.13 and the log(activity) was -0.9. Further, in test [5], the Kb was 5.37 µM and the pKb turned out to be 5.27. Moreover, in test [2], the Kb was found to be 45.8 µM and the pKb came out at 4.34.
Turning to `FC(F)(F)c1cccc(Nc2nc(CN3CCCCC3)nc3sc4c(c23)CCCC4)c1`, in test [3], the Activity is 0.6 and the log(activity) is -0.22. In test [4], the Activity stood at 0.34 and the log(activity) was -0.46. Moreover, in test [5], the Kb is 6.98 µM and the pKb worked out at 5.16. Further, in test [2], the Kb came to 39 µM and the pKb amounted to 4.41.
With `c1ccc(Nc2nc(CN3CCOCC3)nc3sc4c(c23)CCCC4)cc1`, in test [3], the Activity was 0.11. Besides, the log(activity) is -0.95 in test [3] and 0 in test [4]. In addition, the Kb is 7.46 µM in test [5] and 99 µM in test [2]. Also, the pKb was 5.13 in test [5] and 4 in test [2].
As for `Cc1sc2nc(CN3CCOCC3)nc(Nc3cccc(C(F)(F)F)c3)c2c1C`, in test [1], the inhibition entry was “inactive”. The pKb in test [2] amounted to 3.59.
As to `CCN(CC)c1nc(CC2CCOCC2)nc2sc3c(c12)CCCC3`, the inhibition result in test [1] is “inactive”. In addition, in test [2], the Kb is 35 µM and the pKb was determined as 4.45.
Turning to `Fc1cccc(Nc2nc(CN3CCOCC3)nc3sc4c(c23)CCCC4)c1`, in test [3], the Activity is 0.4 and the log(activity) is -0.4. Further, in test [4], the log(activity) is 0. For the same molecule, in test [5], the Kb turned out to be 8.39 µM and the pKb was 5.08.
On to `FC(F)(F)c1cccc(Nc2nc(CN3CCOCC3)nc3sc4c(c23)CCCCC4)c1`, for which the inhibition result in test [1] is “inactive”. In addition, in test [2], the Kb came to 37 µM and the pKb was 4.43.
`FC(F)(F)c1cccc(Nc2nc(CN3CCOCC3)nc3sc(-c4ccccc4)cc23)c1`: the inhibition result in test [1] is “inactive”. Besides, in test [2], the Kb was found to be 45 µM and the pKb was 4.35.
In the case of `FC(F)(F)c1cccc(Nc2nc(CCCCN3CCOCC3)nc3sccc23)c1`, in test [3], the Activity worked out at 0.06 and the log(activity) is -1.21. Besides, in test [4], the Activity is 0.13 and the log(activity) was -0.88. For the same molecule, in test [5], the Kb amounted to 1.4 µM and the pKb was 5.85. In addition, in test [2], the Kb is 19 µM and the pKb came out at 4.71.
As for `FC(F)(F)c1cccc(Nc2nc(CN3CCOCC3)nc3sccc23)c1`, the inhibition entry in test [1] is “inactive”. Also, the pKb in test [2] came to 3.91.
Regarding `FC(F)(F)c1cccc(Nc2nc(CCCN3CCOCC3)nc3sc4c(c23)CCCC4)c1`, the Activity in test [3] amounted to 0.4; in test [4], 0.21. Besides, the values for the log(activity) in test [3] and in test [4] were -0.4 and -0.68, respectively. The Kb in test [5] worked out at 1.63 µM; in test [2], 13 µM. Moreover, the pKb in test [5] amounted to 5.79; in test [2], 4.89.
For the molecule `FC(F)(F)c1cccc(Nc2nc(CN3CCOCC3)nc3scc(C4CCCCC4)c23)c1`, in test [1], the inhibition result is “inactive”. In test [2], the Kb was found to be 38 µM and the pKb was 4.42.
For `CCN(CC)c1nc(CN2CCOCC2)nc2sccc12`, the Selectivity ratio in the test filed under Homo sapiens came to 0.1. Further, the figures for the Kb in test [7], in test [5] and in test [2] were 11 µM, 3.13 µM and 1.3 µM, respectively. Also, the pKb in test [7] stood at 4.95; in test [5] it was 5.5; in test [2] it was 5.89. Further, the Activity in test [3] turned out to be 0.24; in test [4], 0.08. Besides, the log(activity) was -0.62 in test [3] and -1.1 in test [4].
As for `O=c1[nH]cnc2sc3c(c12)CCCC3`, in test [1], the inhibition entry is “inactive”.

The values above are taken from ChEMBL document CHEMBL4308833, “A Thieno[2,3- d]pyrimidine Scaffold Is a Novel Negative Allosteric Modulator of the Dopamine D2 Receptor” (J Med Chem, 2018).
